Consider 4 compounds from ChEMBL document CHEMBL4219023, “Synthesis and biological activity of novel tert-amylphenoxyalkyl (homo)piperidine derivatives as histamine H3R ligands” (Bioorg Med Chem, 2017).

Data set [1] can be described thus: Drug level in pooled human liver microsomes treated with 50 uM 1-(5-(4-(tert-Pentyl)phenoxy)pentyl)azepane hydrogen oxalate after 2 hrs in presence of NADPH by LC/MS analysis. The format is ADME, microsome. Put shortly: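 Pooled human liver microsomes (1 mg/ml) in 0.1 M Tris-HCl pH 7.4 with compound at 50 μM. After 5 min preincubation at 37 °C, reaction was started with NADPH regeneration system and run 2 h at 37 °C. Stopped with cold methanol and centrifuged. Supernatant analysed by UPLC-ESI tandem quadrupole MS.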

For data set [2], the system named is Mus musculus. The data set can be described thus: […] in po dosed mouse brain assessed as activation in HA release measured after 90 mins. The format is functional. Conditions: 1.5 h.
A further data set concerns the target Histamine H3 receptor (Homo sapiens, UniProt Q9Y5N1). The data set can be described thus: Displacement of [125I]Iodoproxyfan from recombinant human histamine H3 receptor expressed in CHOK1 cell membranes after 90 mins. Put shortly:
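Membranes of CHO-K1 cells expressing hH3R were incubated 90 min at 25 °C, shaken at 250 rpm, with [125I]iodoproxyfan (16–50 pM) and test compound. Nonspecific binding was defined with 1 μM imetit. Separation by filtration on PEI-treated GF/B filters. Ki obtained from IC50 by Cheng-Prusoff.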

For data set [3], the system named is Mus musculus. The data set can be described thus: Anticonvulsant activity in CF-1 albino mouse assessed as protection against maximal electroshock-induced seizures at 30 mg/kg, ip after 0.5 hrs. The format is functional, organism-based. Put shortly:
(§1)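 Male CF-1 albino mice received compound i.p. as a suspension in 0.5% methylcellulose (30, 100 or 300 mg/kg). Maximal electroshock seizure test read 0.5 h and 4 h after dosing. Result given as animals protected/animals tested.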

For data set [4], the system named is Mus musculus. The data set can be described thus: Anticonvulsant activity in CF-1 albino mouse assessed as protection against maximal electroshock-induced seizures at 30 mg/kg, ip after 4 hrs. The format is functional, organism-based. Put shortly:
as §1
In general terms: Protection in the maximal electroshock model is a classic sign of anticonvulsant action.

For data set [5], the system named is Mus musculus. The data set can be described thus: Anticonvulsant activity in CF-1 albino mouse assessed as protection against maximal electroshock-induced seizures at 100 mg/kg, ip after 4 hrs. The format is functional, organism-based. Put shortly:
as §1

In data set [6] the test system is Mus musculus. The data set can be described thus: Anticonvulsant activity in CF-1 albino mouse assessed as protection against maximal electroshock-induced seizures at 300 mg/kg, ip after 0.5 hrs. The format is functional, organism-based. Put shortly:
as §1

Data set [7] deals with Mus musculus. The data set can be described thus: Anticonvulsant activity in CF-1 albino mouse assessed as protection against subcutaneous pentetrazole-induced seizures at 30 mg/kg, ip after 0.5 hrs. The format is functional, organism-based.
The test system of data set [8] is Mus musculus. The data set can be described thus: Anticonvulsant activity in CF-1 albino mouse assessed as protection against subcutaneous pentetrazole-induced seizures at 30 mg/kg, ip after 4 hrs. The format is functional, organism-based.
The subject of data set [9] is Mus musculus. The data set can be described thus: Anticonvulsant activity in CF-1 albino mouse assessed as protection against subcutaneous pentetrazole-induced seizures at 100 mg/kg, ip after 0.5 hrs. The format is functional, organism-based.
The test system of data set [10] is Mus musculus. The data set can be described thus: Anticonvulsant activity in CF-1 albino mouse assessed as protection against subcutaneous pentetrazole-induced seizures at 100 mg/kg, ip after 4 hrs. The format is functional, organism-based.
The test system of data set [11] is Mus musculus. The data set can be described thus: Anticonvulsant activity in CF-1 albino mouse assessed as protection against subcutaneous pentetrazole-induced seizures at 300 mg/kg, ip after 0.5 hrs. The format is functional, organism-based.
For data set [12], the system named is Mus musculus. The data set can be described thus: Anticonvulsant activity in CF-1 albino mouse assessed as protection against subcutaneous pentetrazole-induced seizures at 300 mg/kg, ip after 4 hrs. The format is functional, organism-based.
For data set [13], the system named is Mus musculus. The data set can be described thus: Neurotoxicity in CF-1 albino mouse assessed as unable to grasp at 100 mg/kg, ip after 0.5 hrs by rotarod test. The format is toxicity, organism-based. Conditions: in vivo. In a few lines: (§2)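 Anticonvulsant Screening Program (NINDS) Phase 1 neurotoxicity screen in male albino CF-1 mice. Compounds were given i.p. as suspensions in 0.5% methylcellulose at 30, 100 and/or 300 mg/kg, and animals were observed 0.5 h and 4 h after dosing. The rotarod test was scored as number of animals showing toxicity over number tested, with the kind of toxicity recorded: inability to grasp rotorod, death, diarrhea, continuous seizure activity, loss of righting reflex, myoclonic jerks or tremors.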
(In general: Falling from the rotarod earlier than controls is read as motor impairment.)

Data set [14] has as its system Mus musculus. The data set can be described thus: Neurotoxicity in CF-1 albino mouse assessed as death at 100 mg/kg, ip after 4 hrs by rotarod test. The format is toxicity, organism-based. Conditions: in vivo. Put shortly:
as §2

Data set [15] deals with Mus musculus. The data set can be described thus: Neurotoxicity in CF-1 albino mouse assessed as death at 300 mg/kg, ip after 4 hrs by rotarod test. The format is toxicity, organism-based. Conditions: in vivo. In a few lines: as §2
The subject of data set [16] is Mus musculus. The data set can be described thus: Neurotoxicity in CF-1 albino mouse at 100 mg/kg, ip after 0.5 hrs by rotarod test. The format is toxicity, organism-based. To be noted: in vivo. In a few lines:
as §2

For data set [17], the system named is Mus musculus. The data set can be described thus: Neurotoxicity in CF-1 albino mouse assessed as death at 300 mg/kg, ip after 0.5 hrs by rotarod test. To be noted: in vivo.
The subject of data set [18] is Mus musculus. The data set can be described thus: Anticonvulsant activity in CF-1 albino mouse assessed as protection against maximal electroshock-induced seizures at 100 mg/kg, ip after 0.5 hrs. The format is functional, organism-based. In a few lines:
as §1

Data set [19] has as its system Mus musculus. The data set can be described thus: Neurotoxicity in CF-1 albino mouse at 30 mg/kg, ip after 4 hrs by rotarod test. The format is toxicity, organism-based. To be noted: in vivo. In a few lines:
(§3)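 Male CF-1 mice were dosed i.p. with compound suspended in 0.5% methylcellulose (30, 100 or 300 mg/kg). Neurotoxicity was scored by rotarod 0.5 h and 4 h after dosing, as animals showing toxicity/animals tested. Type of toxicity was noted, e.g. inability to grasp the rod, tremors, death.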

The test system of data set [20] is Mus musculus. The data set can be described thus: Neurotoxicity in CF-1 albino mouse at 100 mg/kg, ip after 4 hrs by rotarod test. The format is toxicity, organism-based. To be noted: in vivo. Put shortly: as §3
Data set [21] relates to Mus musculus. The data set can be described thus: Neurotoxicity in CF-1 albino mouse at 300 mg/kg, ip after 4 hrs by rotarod test. To be noted: in vivo. The format is toxicity, organism-based. Put shortly: as §2
The nature of data set [22]: Lipophilicity of compound by RP-TLC analysis. To be noted: methanol:acetic acid:water. The format is physicochemical. In a few lines:
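Reversed-phase TLC on RP-18 plates with methanol:acetic acid:water mobile phase (acid constant at 10%, methanol 85–55% in 5% steps). Spots visualised with iodine. RM values were derived from Rf and extrapolated to zero methanol to give RM0.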

Each structure is given as a SMILES string. Activity calls are given as the source filed them. The calls are words filed in the database; no cut-off is given here.

What is called ED50 is the midpoint of the dose-response relation. As usually defined, the Ki is a measure of affinity in units of concentration, obtained from inhibition or displacement.

Sequence of Histamine H3 receptor (Q9Y5N1 whole entry): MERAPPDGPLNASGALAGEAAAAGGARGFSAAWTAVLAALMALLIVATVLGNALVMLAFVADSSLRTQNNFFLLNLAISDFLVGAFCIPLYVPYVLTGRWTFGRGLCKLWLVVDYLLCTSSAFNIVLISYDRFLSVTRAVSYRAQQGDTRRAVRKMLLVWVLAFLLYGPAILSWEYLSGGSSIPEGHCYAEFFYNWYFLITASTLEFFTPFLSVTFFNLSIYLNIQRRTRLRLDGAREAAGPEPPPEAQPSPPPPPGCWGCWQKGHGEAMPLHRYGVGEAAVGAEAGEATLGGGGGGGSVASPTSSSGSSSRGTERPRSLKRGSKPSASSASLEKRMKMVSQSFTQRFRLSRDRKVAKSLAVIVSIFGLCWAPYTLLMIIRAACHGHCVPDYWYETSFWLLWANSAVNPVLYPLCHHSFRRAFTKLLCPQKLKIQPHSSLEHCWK

Take `CC(CO)c1ccc(OCCCCCN2CCCCCC2)cc1` (centres undefined): the Drug uptake result in [1] is recorded as “Active”.
`Clc1ccc(CCCOCCCN2CCCCC2)cc1` [PITOLISANT]: in the data set with Mus musculus [2], the 50% effective dose (ED50) was determined as 1.5 mg/kg.
Consider `CCC(C)(C)c1ccc(OCCCCCCCCN2CCC(C)CC2)cc1.O=C(O)C(=O)O`, for which, at Histamine H3 receptor, the Ki is 308 nM. In addition, the result in the data set with Mus musculus [3], in the data set on Mus musculus [5] and in the data set on Mus musculus [6] was Active. Also, the result in the data set with Mus musculus [4], in the data set with Mus musculus [7], with Mus musculus [8], with Mus musculus [9], in the data set on Mus musculus [10] and in the data set with Mus musculus [11] was inactive. In addition, the outcome in the data set with Mus musculus [12] was inactive. In addition, the Activity result with Mus musculus [13], in the data set with Mus musculus [14], in the data set on Mus musculus [15], with Mus musculus [16] and with Mus musculus [17] was “Toxic” each time.
As to `CCC(C)(C)c1ccc(OCCCCCCCN2CCCCC2)cc1.O=C(O)C(=O)O`, the Ki at Histamine H3 receptor was determined as 55 nM. For the same compound, the result in the data set on Mus musculus [3], in the data set on Mus musculus [4], in the data set with Mus musculus [5], in the data set with Mus musculus [7], in the data set with Mus musculus [8] and with Mus musculus [9] was inactive. Moreover, the outcome with Mus musculus [10] was inactive. For the same compound, the result with Mus musculus [18] and in the data set on Mus musculus [6] was Active. Besides, the Activity result is reported as “Toxic” with Mus musculus [13]; “Non-Toxic” with Mus musculus [19]; “Non-Toxic” in the data set with Mus musculus [20]; “Non-Toxic” in the data set with Mus musculus [21]; “Toxic” in the data set with Mus musculus [17]. The same compound displayed a Rm in data set [22] of 2.624.
